The values that follow come from PubChem BioAssay AID504823 (Southern Research Specialized Biocontainment Screening …, 2011).

The test relates to HEp-2 RSV Long CPE inhibition, luminescence viability. Description: inhibition of RSV cytopathic effect in HEp-2, dose response, cell-based, RSV Long, synthesized compounds, set 9 (AID 504823). The essentials: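 System: RSV Long-infected HEp-2 cells; Reagent: RSV Long, MOI 0.45; Incubation: virus and compound exposure of 6 days at 37 °C; Detection: luminescence measure of cell viability reflecting viral cytopathic effect; Measure: % CPE inhibition scaled to cell-only and virus-only wells, IC50 by 4-parameter fit; Replication: triplicate.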

The structures appear in SMILES notation.

As to `COCCCNC(=O)c1ccc(Cn2c(=O)c3ccccc3n(Cc3ccc(Cl)cc3)c2=O)cc1`, the IC50 (as a rule, the concentration at which inhibition is half-maximal) was less than 1200 nM.
As to `COCCCNC(=O)c1ccc(Cn2c(=O)c3ccccc3n(Cc3ccc([N+](=O)[O-])cc3)c2=O)cc1`, the 50% inhibitory concentration (IC50) was less than 1200 nM.
With `COCCCNC(=O)c1ccc(Cn2c(=O)c3ccccc3n(Cc3ccc(Br)cc3)c2=O)cc1`, the concentration for half-maximal inhibition (IC50) was less than 1200 nM.
Consider `COCCCNC(=O)c1ccc(Cn2c(=O)c3ccccc3n(Cc3ccc(C)c(C(F)(F)F)c3)c2=O)cc1`, for which the IC50 is less than 1200 nM.
The value for `COCCCNC(=O)c1ccc(Cn2c(=O)c3ccccc3n(Cc3ccc(C(F)(F)F)cc3)c2=O)cc1` was less than 1200 nM.
For `Cc1ccc(C)c(NC(=O)[C@@H]2CCCN2S(=O)(=O)c2cccc3cccnc23)c1`, the concentration for half-maximal inhibition (IC50) was 3200 nM.
`COCCCNC(=O)c1ccc(Cn2c(=O)c3ccccc3n(Cc3ccc4nonc4c3)c2=O)cc1`: the IC50 was 5600 nM.
Turning to `COCCCNC(=O)c1ccc(Cn2c(=O)c3ccccc3n(Cc3ccc(OC)cc3)c2=O)cc1`, the IC50 was 2400 nM.
As to `COc1ccccc1CNC(=O)C1CCN(S(=O)(=O)c2cccc3nonc23)CC1`, the IC50 is 2900 nM.
